Data set [1] is described as follows: Selectivity index, ratio of cytotoxic concentration for HGF cells to IC50 for human LNCAP cells. The class given is toxicity. The conditions noted are these: HGF cells and LNCAP cells, read-out: Selectivity Index.
Data set [2] is described as follows: Selectivity index, ratio of cytotoxic concentration for HGF cells to IC10 for human LNCAP cells. Type of data set: toxicity. As to conditions: HGF cells and LNCAP cells, read-out: Selectivity Index.
Data set [3] deals with DU-145. Briefly: Antiproliferative activity against human DU145 cells at 10 uM after 48 hrs by SRB assay relative to control. The class given is functional. In outline:
(§1)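 NCI one-dose screen at 10 µM across 60 human tumour lines, 48 h exposure; growth given relative to no-drug control and to time-zero cell number, so 0–100 means inhibition and below 0 lethality; 100 means no inhibition.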
(In general: Sulforhodamine B stains cellular protein and so reports cell mass.)

The subject of data set [4] is Panel NCI-60 (60 carcinoma cell lines). Put plainly: Antiproliferative activity against human NCI60 cells at 10 uM after 48 hrs by SRB assay. Type of data set: functional, cell-based. In outline: as §1
Data set [5] deals with DU-145. Put plainly: Antiproliferative activity against human DU145 cells after 120 hrs by MTT assay. As to conditions: DU-145, 120 h. Type of data set: functional, cell-based. In outline:
(§2)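 DU-145, PC-3 and LNCaP cells grown in RPMI with 10% fetal calf serum, 37 °C, 5% CO₂; seeded at 5 × 10³ cells/well, exposed to 0.1–50 µM for 120 h. After PBS wash, MTT (5 mg/mL) in PBS 4 h, formazan dissolved in isopropanol, read at 570 nm. Viability as % of untreated; IC50 from at least three independent dose-response curves.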

The species entered for data set [6] is Homo sapiens. Put plainly: Selectivity ratio of Ki for human alpha1D adrenoceptor to Ki for human alpha1B adrenoceptor.
The species entered for data set [7] is Homo sapiens. Put plainly: Selectivity ratio of Ki for human alpha1A adrenoceptor to Ki for human alpha1B adrenoceptor.
In data set [8] the test system is LNCaP. Briefly: Antioxidant activity in human LNCAP cells assessed as inhibition of t-BuOOH-induced ROS level at 1 to 10 uM after 30 mins by DCFH-DA dye-based spectrofluorometric analysis relative to control. The class given is functional.
The test system of data set [9] is PC-3. Briefly: Growth inhibition of human PC3 cells at 10 uM after 48 hrs by SRB assay relative to control. The class given is functional. The conditions noted are these: PC-3, 48 h, read-out: GI. In outline:
as §1

Data set [10] concerns the target T1, Alpha-1D adrenergic receptor (Homo sapiens, UniProt P25100).
T1 sequence (P25100 whole entry): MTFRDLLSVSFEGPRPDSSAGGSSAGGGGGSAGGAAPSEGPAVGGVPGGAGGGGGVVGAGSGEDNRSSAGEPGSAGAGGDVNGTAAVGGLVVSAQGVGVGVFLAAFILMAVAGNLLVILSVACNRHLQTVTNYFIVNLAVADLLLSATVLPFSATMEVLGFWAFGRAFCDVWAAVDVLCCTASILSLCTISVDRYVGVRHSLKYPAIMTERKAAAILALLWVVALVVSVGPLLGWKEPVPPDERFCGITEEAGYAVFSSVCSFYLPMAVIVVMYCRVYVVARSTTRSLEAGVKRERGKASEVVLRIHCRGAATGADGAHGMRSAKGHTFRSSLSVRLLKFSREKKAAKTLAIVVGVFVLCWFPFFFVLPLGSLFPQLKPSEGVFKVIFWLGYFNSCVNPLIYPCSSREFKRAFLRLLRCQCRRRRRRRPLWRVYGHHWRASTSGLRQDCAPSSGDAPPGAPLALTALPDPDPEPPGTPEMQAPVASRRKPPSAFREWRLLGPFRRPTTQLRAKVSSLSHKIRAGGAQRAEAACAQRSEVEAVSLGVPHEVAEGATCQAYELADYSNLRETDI
Briefly: Displacement of [3H]prazosin from human alpha1D adrenoceptor expressed in CHO cell membranes after 30 mins.

For data set [11], the system named is LNCaP. Put plainly: Induction of apoptosis in human LNCAP cells assessed as increase in DNA fragmentation at 1 to 10 uM after 24 hrs by spectrophotometer relative to control. The class given is functional. In outline: (§3)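 LNCaP cells seeded at 1 × 10³ cells/well, treated 1–10 µM for 24 h at 37 °C, 5% CO₂; lysed 30 min, centrifuged, supernatant ELISA with biotin anti-histone and peroxidase anti-DNA antibodies on streptavidin plate, ABTS 20 min, read 405 nm. Fold increase = treated/untreated absorbance; mean ± SD, three independent experiments.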

Data set [12] concerns LNCaP. Briefly: Induction of necrosis in human LNCAP cells assessed as loss of plasma membrane integrity at 1 to 10 uM after 24 hrs by trypan blue staining-based Neubauer hemocytometric method. The class given is functional, cell-based. In outline:
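LNCaP cells seeded at 1 × 10⁶ cells/well, treated 1–10 µM for 24 h at 37 °C, 5% CO₂; scraped into PBS, mixed 1:1 with 0.5% trypan blue, counted on a Neubauer hemocytometer; percentage of stained cells from at least 3 separate counts.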

Data set [13] deals with LNCaP. Put plainly: Induction of ROS generation in human LNCAP cells at 1 to 10 uM after 24 hrs by DCFH-DA dye-based spectrofluorometric analysis relative to control. Type of data set: functional. Summed up:
(§4)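 LNCaP cells seeded at 2 × 10⁴ cells/well, exposed to compounds (1–10 µM) for 24 h; then loaded with 5 µM DCFH-DA in PBS, 37 °C, 5% CO₂, 30 min, washed, fluorescence read (excitation 485 nm). Antioxidant lines involve t-BuOOH challenge. Output as fold increase of intracellular ROS over untreated; mean ± SD, three independent experiments.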

The test system of data set [14] is LNCaP. Briefly: Prooxidant activity in human LNCAP cells assessed as increase in depletion of intercellular GSH level at 1 to 10 uM after 24 hrs by MCB dye-based spectrofluorometric analysis. Type of data set: functional, cell-based. Summed up:
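LNCaP cells seeded at 2 × 10⁴ cells/well, treated 1–10 µM for 24 h at 37 °C, 5% CO₂; washed, 50 µM monochlorobimane in PBS 30 min at 37 °C, fluorescence read at excitation 360 nm, emission 465 nm; arbitrary fluorescence units; mean ± SD, three independent experiments.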

The test system of data set [15] is PC-3. Briefly: Antiproliferative activity against human PC3 cells after 120 hrs by MTT assay. The class given is functional, cell-based. As to conditions: PC-3, 120 h. Summed up:
as §2

Data set [16] deals with T2, Alpha-1A adrenergic receptor (Homo sapiens, UniProt P35348).
T2 sequence (P35348 whole entry): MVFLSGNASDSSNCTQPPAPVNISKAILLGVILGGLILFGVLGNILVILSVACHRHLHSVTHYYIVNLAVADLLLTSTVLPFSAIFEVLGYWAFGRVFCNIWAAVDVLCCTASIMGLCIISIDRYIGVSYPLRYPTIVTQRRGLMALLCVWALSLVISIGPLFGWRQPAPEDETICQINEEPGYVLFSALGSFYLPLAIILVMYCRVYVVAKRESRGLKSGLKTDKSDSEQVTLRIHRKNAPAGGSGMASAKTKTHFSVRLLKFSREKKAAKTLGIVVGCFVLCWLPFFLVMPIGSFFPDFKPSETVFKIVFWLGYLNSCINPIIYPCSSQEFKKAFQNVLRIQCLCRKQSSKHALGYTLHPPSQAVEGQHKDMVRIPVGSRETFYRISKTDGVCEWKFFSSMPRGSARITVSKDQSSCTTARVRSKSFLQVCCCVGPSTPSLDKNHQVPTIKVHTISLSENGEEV
Briefly: Displacement of [3H]prazosin from human alpha1A adrenoceptor expressed in CHO cell membranes after 30 mins.

The subject of data set [17] is LNCaP. Briefly: Antioxidant activity in human LNCAP cells assessed as inhibition of t-BuOOH-induced ROS level at 1 to 10 uM after 24 hrs by DCFH-DA dye-based spectrofluorometric analysis. The class given is functional, cell-based.
Data set [18] concerns LNCaP. Put plainly: Induction of apoptosis in human LNCAP cells assessed as increase in DNA fragmentation after 24 hrs by spectrophotometer. Type of data set: functional, cell-based. Summed up:
as §3

Data set [19] has as its system LNCaP. Put plainly: Antioxidant activity in human LNCAP cells assessed as inhibition of t-BuOOH-induced ROS level after 30 mins by DCFH-DA dye-based spectrofluorometric analysis. Type of data set: functional, cell-based.
For data set [20], the system named is LNCaP. Briefly: Antiproliferative activity against human LNCAP cells after 120 hrs by MTT assay. The class given is functional, cell-based. In outline: as §2
For orientation: Tetrazolium dyes change colour on reduction, which living cells bring about.

Data set [21] deals with T3, Alpha-1B adrenergic receptor (Homo sapiens, UniProt P35368).
T3 sequence (P35368 whole entry): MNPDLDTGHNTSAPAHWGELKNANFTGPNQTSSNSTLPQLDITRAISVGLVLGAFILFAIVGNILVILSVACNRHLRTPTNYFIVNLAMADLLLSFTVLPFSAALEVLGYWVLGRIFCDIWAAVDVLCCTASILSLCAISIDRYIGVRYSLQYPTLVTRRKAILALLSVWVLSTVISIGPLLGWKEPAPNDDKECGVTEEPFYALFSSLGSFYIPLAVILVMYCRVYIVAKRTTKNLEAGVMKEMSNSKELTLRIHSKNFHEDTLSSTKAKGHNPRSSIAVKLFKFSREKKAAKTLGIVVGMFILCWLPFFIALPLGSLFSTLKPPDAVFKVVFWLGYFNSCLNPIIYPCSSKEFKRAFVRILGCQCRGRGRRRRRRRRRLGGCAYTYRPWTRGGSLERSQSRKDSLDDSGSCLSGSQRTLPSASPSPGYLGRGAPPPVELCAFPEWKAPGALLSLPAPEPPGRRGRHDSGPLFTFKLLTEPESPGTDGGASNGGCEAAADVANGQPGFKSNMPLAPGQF
Briefly: Displacement of [3H]prazosin from human alpha1B adrenoceptor expressed in CHO cell membranes after 30 mins.

Data set [22] relates to LNCaP. Put plainly: Induction of ROS generation in human LNCAP cells after 24 hrs by DCFH-DA dye-based spectrofluorometric analysis. Type of data set: functional, cell-based. Summed up:
as §4

A word on the IC50: it is the concentration that inhibits the measured activity by half. A higher IC50 goes with weaker potency in that assay. In general, Ki refers to a measure of affinity in units of concentration, obtained from inhibition or displacement. A low value points to tighter binding.

Calls of active or inactive are those of the source. The calls are words filed in the database; no cut-off is given here.

`COc1cc2nc(N3CCC[C@H](NC4=CC(=O)c5ccccc5C4=O)C3)nc(N)c2cc1OC`: the selectivity ratio in data set [1] amounted to 4.7; in [2] it was 9.1. The Activity is 54% with DU-145 [3], 56% in the data set with LNCaP [13], “Dose-dependent effect” in the data set with LNCaP [18] and “Dose-dependent effect” in the data set on LNCaP [22]. Further, the outcome (in data set [4]; in the data set on LNCaP [14]) was Active. Moreover, the IC50 worked out at 18.5 µM in the data set on DU-145 [5], 18.2 µM with PC-3 [15] and 6.32 µM in the data set on LNCaP [20]. Further, the Ratio Ki in the data set listed under Homo sapiens [6] was 4; in the data set listed under Homo sapiens [7], 13. In addition, the “inhibition (INH)” value with LNCaP [8] came to 34%. The inhibition of growth at 10 µM with PC-3 [9] was 77%. Further, the Ki in [10] was 0.00214 µM; in data set [16] it was 0.00708 µM; in [21], 0.000525 µM. Moreover, in the data set with LNCaP [11], the “fold change (FC)” value amounted to 9.9. For the same compound, the result with LNCaP [12] was inactive. In the data set on LNCaP [17], the inhibition result was “inactive”. In addition, the inhibition entry in the data set on LNCaP [19] is “Dose-dependent effect”.

These data come from ChEMBL document CHEMBL4138091, “Quinazoline based α1-adrenoreceptor antagonists with potent antiproliferative activity in human prostate cancer cell lines” (Eur J Med Chem, 2017).
